Measured values as given in ChEMBL document CHEMBL3864132, “Free fatty acid receptor 1 (GPR40) agonists containing spirocyclic periphery inspired by LY2881835” (Bioorg Med Chem, 2016).

Columns and labels:
[1] = target: T1, Free fatty acid receptor 1 (Homo sapiens, UniProt O14842); assay: Agonist activity at human FFA1 receptor expressed in CHO cells assessed as induction of Ca2+ flux by fluo-8 dye based FLIPR assay; assay type: functional, cell-based
Outline: (§1)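 CHO cells stably expressing human GPR40 seeded 24 h before assay, loaded 1 h with Fluo-8 calcium dye, read on FLIPR. Agonist response taken as maximum fluorescence change over baseline; concentration-response curves fitted for EC50. Efficacy expressed relative to GW9508 at 5 μM.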

[2] = Apparent permeability from apical to basolateral side in human Caco2 cells at 10 uM by HPLC-MS analysis; assay type: ADME, cell-based; conditions: Caco-2
Outline: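 Apical-to-basolateral transport across Caco-2 monolayers, integrity checked by TEER in every well. Compound at 10 μM, acceptor concentrations by HPLC-MS. Papp = (VA/(area × time)) × ([drug]acc/[drug]initial,donor), insert area 0.31 cm², in 10^-6 cm/s. Mean of n = 2.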

[3] = target: T1, Free fatty acid receptor 1; assay: Agonist activity at human FFA1 receptor expressed in CHO cells assessed as induction of Ca2+ flux by fluo-8 dye based FLIPR assay relative to GW9508; assay type: functional, cell-based; outline: as §1
[4] = Protein binding in human plasma at 1 uM after 5 hrs by HPLC-MS/MS analysis; assay type: ADME, cell-free; conditions: read-out: PPB (converted)
Outline: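 Equilibrium dialysis (12–14 kDa MWCO) of plasma spiked at 1 μM (1% solvent) against PBS pH 7.4, 5 h at 37°C with shaking, quadruplicates. Chambers matrix-matched, precipitated with acetonitrile and analysed by HPLC-MS/MS. Bound % = (1 − buffer/plasma peak area) × 100; recovery checked against undialyzed spiked plasma.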

[5] = Kinetic aqueous solubility of the compound in PBS buffer […] at pH 7.4 after 2 hrs by UV-Visible spectrophotometric analysis; assay type: physicochemical; conditions: read-out: Kinetic_solubility
Outline: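 Equilibrated 2 h at 25°C with shaking, then filtered. Filtrates read by UV-Vis scan against 0–400 μM calibration curves in methanol/PBS.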

[6] = Half life in BALB/c mouse liver microsomes at 2 uM by HPLC-MS analysis; assay type: ADME
Outline: (§2)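 Pooled liver microsomes from male BALB/c mice at 0.42 mg protein/ml in 100 mM potassium phosphate pH 7.4 with MgCl2, NADPH and a G6P/G6PDH regenerating system. Compound 2 μM (1.6% solvent), 37°C, five time points over 40 min, duplicates. Quenched in acetonitrile, analysed by HPLC-MS/MS. kel from ln(AUC) versus time; T1/2 = 0.693/kel; CLint scaled to incubation volume per mg microsomes.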

[7] = Intrinsic clearance in BALB/c mouse liver microsomes at 2 uM up to 40 mins by HPLC-MS analysis; assay type: ADME; outline: as §2
[8] = target: T2, Free fatty acid receptor 2 (Homo sapiens, UniProt O15552); assay: Agonist activity at human FFA2 receptor expressed in CHO cells assessed as induction of Ca2+ flux by fluo-8 dye based FLIPR assay; assay type: functional, cell-based
T2 sequence (O15552 whole entry): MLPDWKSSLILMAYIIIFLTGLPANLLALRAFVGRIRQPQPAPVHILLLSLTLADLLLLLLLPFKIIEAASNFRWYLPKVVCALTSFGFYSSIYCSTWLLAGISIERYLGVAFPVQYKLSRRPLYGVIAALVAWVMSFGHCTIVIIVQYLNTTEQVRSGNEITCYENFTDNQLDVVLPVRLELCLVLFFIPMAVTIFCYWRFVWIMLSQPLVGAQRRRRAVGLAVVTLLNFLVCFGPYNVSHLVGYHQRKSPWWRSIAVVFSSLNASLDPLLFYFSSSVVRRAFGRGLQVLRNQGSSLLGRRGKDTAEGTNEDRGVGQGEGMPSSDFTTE
Outline: (§3)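 CHO lines stably expressing the respective receptor (GPR43, GPR41 or GPR120) used for specificity screening. Cells loaded 1 h with Fluo-8 calcium dye and read by FLIPR; maximum fluorescence change over baseline taken as agonist response.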

[9] = target: T3, Free fatty acid receptor 4 (Homo sapiens, UniProt Q5NUL3); assay: Agonist activity at human FFA4 receptor expressed in CHO cells assessed as induction of Ca2+ flux by fluo-8 dye based FLIPR assay; assay type: functional, cell-based; outline: as §3
T3 sequence (Q5NUL3 whole entry): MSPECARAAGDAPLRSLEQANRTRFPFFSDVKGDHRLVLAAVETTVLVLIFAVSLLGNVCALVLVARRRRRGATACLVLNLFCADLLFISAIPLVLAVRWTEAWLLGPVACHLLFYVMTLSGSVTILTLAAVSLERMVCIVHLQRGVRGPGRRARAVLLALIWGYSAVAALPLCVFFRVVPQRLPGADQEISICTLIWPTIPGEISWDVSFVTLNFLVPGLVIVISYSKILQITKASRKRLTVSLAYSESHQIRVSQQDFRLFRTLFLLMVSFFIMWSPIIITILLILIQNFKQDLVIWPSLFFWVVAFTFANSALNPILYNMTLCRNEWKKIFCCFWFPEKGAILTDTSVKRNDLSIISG

[10] = target: T4, Free fatty acid receptor 3 (Homo sapiens, UniProt O14843); assay: Agonist activity at human FFA3 receptor expressed in CHO cells assessed as induction of Ca2+ flux by fluo-8 dye based FLIPR assay; assay type: functional, cell-based; outline: as §3
T4 sequence (O14843 whole entry): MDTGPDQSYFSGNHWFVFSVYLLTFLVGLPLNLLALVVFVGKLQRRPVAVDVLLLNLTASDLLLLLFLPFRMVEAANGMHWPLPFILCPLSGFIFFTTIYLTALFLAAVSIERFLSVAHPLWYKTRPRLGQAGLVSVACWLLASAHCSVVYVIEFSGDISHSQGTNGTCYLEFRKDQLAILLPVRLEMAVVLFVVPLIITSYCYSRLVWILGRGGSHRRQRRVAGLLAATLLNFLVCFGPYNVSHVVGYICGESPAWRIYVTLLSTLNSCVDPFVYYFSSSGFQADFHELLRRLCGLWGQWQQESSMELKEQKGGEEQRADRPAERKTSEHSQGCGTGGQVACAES

T1 sequence (O14842 whole entry): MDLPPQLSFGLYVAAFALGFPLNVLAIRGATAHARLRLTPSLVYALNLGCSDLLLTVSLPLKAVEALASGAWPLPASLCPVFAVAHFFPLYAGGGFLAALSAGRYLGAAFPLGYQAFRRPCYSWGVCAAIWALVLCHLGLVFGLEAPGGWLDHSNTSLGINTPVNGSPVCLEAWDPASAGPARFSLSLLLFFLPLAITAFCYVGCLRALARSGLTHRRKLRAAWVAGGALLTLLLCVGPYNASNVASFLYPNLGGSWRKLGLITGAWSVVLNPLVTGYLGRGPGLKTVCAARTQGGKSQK

Compound `O=C(O)CCc1ccc(OCc2ccc(CN3CCC4(CC3)CC(Cc3cccc(F)c3)CCO4)cc2)cc1` (stereo not drawn) has an EC50 [1] greater than 20 µM.
For `C[C@]12CC[C@H]3[C@@H](CCC4=CC(=O)CC[C@@]43C)[C@@H]1CC[C@@H]2O` [TESTOSTERONE], the Papp A→B at 10 µM [2] was 13.6 ×10⁻⁶ cm/s.
`COC1CCOC2(CCN(Cc3ccc(COc4ccc(CCC(=O)O)cc4)cc3)CC2)C1` (stereo not drawn) gave an EC50 [1] greater than 20 µM.
With `O=C(O)CCc1ccc(OCc2ccc(CN3CCC4(CC3)CC(Cc3ccccc3F)CCO4)cc2)cc1` (stereo not drawn) the Emax [3] was 95% and the EC50 [1] was 0.81 µM.
`O=C(O)CCc1ccc(OCc2ccc(CN3CCC4(CC3)CC(OCc3ccccc3)CCO4)cc2)cc1` (stereo not drawn) gave an Emax [3] of 100% and an EC50 [1] of 1.16 µM.
`O=C(O)CCc1ccc(OCc2ccc(CN3CCC4(CC3)CC(OCc3ccc(F)cc3)CCO4)cc2)cc1` (stereo not drawn) showed an Emax [3] of 75% and an EC50 [1] of 2.01 µM.
In the case of `CC(C)NCC(O)COc1cccc2ccccc12` (stereo not drawn) [PROPRANOLOL], the Papp A→B at 10 µM [2] is reported as 28 ×10⁻⁶ cm/s.
Work on `COc1ccc(CC2CCOC3(CCN(Cc4ccc(COc5ccc(CCC(=O)O)cc5)cc4)CC3)C2)cc1.Cl` (stereo not drawn) yielded a fraction unbound at 5 h, 1 µM [4] of 0.007, a solubility kinetic at 2 h [5] of 42 µM and a half-life at 2 µM [6] of 11.8 min. For the same compound, the CLint at 40 min, 2 µM [7] was 141 µL/min/mg, the EC50 [8] was greater than 10 µM and the EC50 [9] was greater than 10 µM. It also gave an Emax [3] of 100%, an EC50 [10] greater than 10 µM and an EC50 [1] of 0.28 µM. The Papp A→B at 10 µM [2] was 15.8 ×10⁻⁶ cm/s.
For `O=C(O)CCc1ccc(OCc2ccc(CN3CCC4(CC3)CC(OCC3CC3)CCO4)cc2)cc1` (stereo not drawn), the EC50 [1] was greater than 20 µM.
For `CCOC1CCOC2(CCN(Cc3ccc(COc4ccc(CCC(=O)O)cc4)cc3)CC2)C1` (stereo not drawn), the EC50 [1] was greater than 20 µM.
`O=C(O)CCc1ccc(OCc2ccc(CN3CCC4(CC3)CC(Cc3nc(-c5cccnc5)no3)CCO4)cc2)cc1` (stereo not drawn) showed an EC50 [1] greater than 20 µM.
